According to ChEMBL document CHEMBL4004865, “Synthesis, SAR and molecular docking study of novel non-β-lactam inhibitors of TEM type β-lactamase” (Bioorg Med Chem Lett, 2017):

Columns and labels:
Escherichia coli [1] = assay: Inhibition of Escherichia coli beta-lactamase TEM-171 assessed as initial hydrolysis rate of substrate CENTA at 100 uM by UV spectrophotometric method (reference value: 0.74 +/- 0.11 uM/s)
How it was run: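 TEM-171 β-lactamase at 10 nM. Substrate and each inhibitor were tested at one fixed concentration. The initial rate V0 of substrate hydrolysis was recorded. The relative activity decrease (%) was calculated from V0 with inhibitor versus V0 of the enzyme-only control.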

Escherichia coli [2] = assay: Inhibition of Escherichia coli beta-lactamase TEM-171 using CENTA as substrate at 100 uM by UV spectrophotometric method relative to control
How it was run: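 Substrate and each inhibitor were tested at one fixed concentration. The initial rate V0 of substrate hydrolysis was recorded. The relative activity decrease (%) was calculated from V0 with inhibitor versus V0 of the enzyme-only control.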

SMILES | V0 (Escherichia coli [1]) | inhibition (Escherichia coli [2])
O=C(O)CCCC(=O)Nc1ccc(Oc2ccc(Cl)cc2Cl)cc1 | 0.51 µM/s | 31%
O=C(O)CCC(=O)Nc1ccc(Oc2ccc(Br)cc2)cc1 | 0.53 µM/s | 28%
O=C(O)CCCC(=O)Nc1ccc(Oc2ccc(Br)cc2)cc1 | 0.53 µM/s | 
O=C(O)CCC(=O)Nc1ccc(Oc2ccc(Cl)cc2)cc1 | 0.7 µM/s | 5.4%
O=C(O)c1ccc(NC(=S)Nc2ccc(Oc3ccccc3)cc2)cc1 | 0.59 µM/s | 20.3%
O=C(O)c1ccc(NC(=S)Nc2ccc(Oc3ccc(Cl)cc3Cl)cc2)cc1 | 0.37 µM/s | 50%
O=C(O)c1ccc(NC(=S)Nc2ccc(Oc3ccc(Cl)cc3)cc2)cc1 | 0.53 µM/s | 28.4%
O=C(O)CCC(=O)Nc1ccc(Oc2ccc(Cl)cc2Cl)cc1 | 0.46 µM/s | 38%
O=C(O)CCCC(=O)Nc1ccc(Oc2ccccc2)cc1 | 0.73 µM/s | 1.4%
O=C(O)CCC(=O)Nc1ccc(Oc2ccccc2)cc1 | 0.73 µM/s | 1.4%
O=C(O)CCCC(=O)Nc1ccc(Oc2ccc(Cl)cc2)cc1 | 0.73 µM/s | 1.4%
O=C(O)C(=O)Nc1ccc(Oc2ccc(Cl)cc2Cl)cc1 | 0.51 µM/s | 31%
